MrgX1 agonist = human MrgX1 receptor agonism, primary screen. Q96LB2. B-score at 10 µM. AID 588627. 310,000 compounds, 0.44% hits. MrgX1-HEK293 cells, Fluo-4 calcium fluorescence, agonist mode; stronger effect = higher value;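 active = calcium response B-score plate-corrected fluorescence ratio at least 3 library SD, with starting fluorescence B-score inside 5 SD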
Target sequence (Q96LB2 whole entry, looked up): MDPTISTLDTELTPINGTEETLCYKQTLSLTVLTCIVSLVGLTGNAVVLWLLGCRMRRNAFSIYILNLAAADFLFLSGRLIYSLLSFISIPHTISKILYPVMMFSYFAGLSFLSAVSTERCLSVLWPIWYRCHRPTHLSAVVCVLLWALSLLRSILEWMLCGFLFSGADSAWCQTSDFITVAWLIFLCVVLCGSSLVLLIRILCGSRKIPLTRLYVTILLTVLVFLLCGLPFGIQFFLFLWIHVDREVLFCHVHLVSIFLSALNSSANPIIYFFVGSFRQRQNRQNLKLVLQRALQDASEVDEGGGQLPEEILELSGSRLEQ
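Material: HEK293 cells stably expressing human MrgX1 receptor | Quantity: 15,000 cells per well | Times: Cells plated overnight, dye loaded 0.5 h 37 °C, 0.5 h room temperature | Measured by: Kinetic Fluo-4 NW fluorescence of intracellular calcium | Control set: Positive and negative controls per plate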
MrgX1 allo act = human MrgX1 positive allosteric modulation, primary screen; MrgX1-HEK293, Fluo-4 calcium flux, FDSS; stronger effect = higher value; B-score at 10 µM; Q96LB2; 310,000 compounds, 0.63% hits;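 active = plate-corrected calcium response at least 3 library SD above typical, normal starting fluorescence, not activating the receptor alone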;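 also: compound read alongside a low EC10 to EC30 dose of BAM8-22 agonist; peak minus trough fluorescence over baseline measured at the second addition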
MrgX1 antag = human MrgX1 receptor antagonism, primary screen. Q96LB2. MRGX1-HEK293 calcium flux, Fluo-4, BAM8-22 antagonism; stronger effect = lower value. B-score at 10 µM. 310,000 compounds, 1.3% hits;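 active = calcium-response B-score plate-corrected more than 3 library SD below zero, starting fluorescence within 5 deviations, no agonist response on first addition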;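 also: peak minus trough fluorescence over baseline after final BAM8-22 challenge near maximal dose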
RGS4 pot = potentiators or activators of RGS4. HEK293 M3R/inducible RGS4, carbachol calcium flux Fluo4; stronger effect = lower value. B-score at 10 µM. 310,000 compounds, 0.92% hits. AID 463111;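 active = B-score of the integrated calcium signal more than 4 SD below the library mean, with starting fluorescence not abnormally high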;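 also: negative B-score means reduced calcium response which marks RGS4 activation or potentiation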
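System – HEK293 FlpIn-TREx cells, stable M3R, doxycycline-inducible RGS4 · Reagent – ECmax carbachol challenge · Times – compound preincubation 20 min at room temperature before agonist · Technique – Fluo4 fluorescence kinetic imaging of calcium · Measure – B score of integrated Fluo4 ratio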
RGS4 inh = inhibitors of human RGS4; B-score at 10 µM; HEK293 M3R/RGS4 inducible, Fluo-4 calcium flux; stronger effect = higher value; triggered by carbachol at its EC20; P49798; 310,000 compounds, 0.45% hits;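 active = B-score, a plate-corrected calcium signal, over three deviations above library mean, with baseline fluorescence within five deviations of library mean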;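 also: RGS4 expression induced by doxycycline in cells with stable M3 receptor; B-score is computed from the integrated fluorescence ratio over baseline after carbachol; higher B-score means a larger calcium signal and so more RGS4 inhibition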
Target sequence (P49798 whole entry, looked up): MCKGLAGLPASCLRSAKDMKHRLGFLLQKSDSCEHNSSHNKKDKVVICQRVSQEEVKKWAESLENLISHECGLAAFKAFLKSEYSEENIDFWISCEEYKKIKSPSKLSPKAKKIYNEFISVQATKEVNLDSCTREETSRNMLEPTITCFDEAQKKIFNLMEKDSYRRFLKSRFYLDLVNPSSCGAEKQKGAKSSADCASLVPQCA
MrgX1 antag conf = confirmation of human MrgX1 receptor antagonists; MrgX1-HEK293, BAM8-22 calcium flux, Fluo-4; stronger effect = lower value; AID 602420; shares compounds with MrgX1 antag; remaining BAM8-22 calcium response % of control (stronger effect = lower value), % at 10 µM; 2,300 compounds, 19% hits;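 active = remaining agonist calcium response no higher than 100% minus 3 SD of agonist-only control wells, with starting fluorescence near control levels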;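 also: agonist BAM8-22 given at a near maximal EC90 to ECmax level; peak minus minimum fluorescence divided by baseline after agonist addition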
HEK293 Ca flux = MrgX1 antagonist counter-screen hit in parental HEK293 cells. shares compounds with MrgX1 antag. Fluo-4 calcium fluorescence, FDSS. fluorescence ratio F(max-min)/F0 at 10 µM. 4,000 compounds, 2% hits. AID 624111;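 active = duplicate-averaged calcium fluorescence ratio at least three times the standard deviation of buffer wells, a nonspecific response in parental cells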
HEK293 Ca counter = MrgX1 allosteric activator counter-screen hit in parental HEK293 cells; parental HEK293 calcium flux, Fluo-4 fluorescence ratio; stronger effect = higher value; AID 624114; shares compounds with MrgX1 antag; 4,000 compounds, 0.4% hits; fluorescence ratio F(max-min)/F0 at 10 µM;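 active = calcium fluorescence ratio, averaged over duplicates, at least 3 SD of the buffer-well ratio, meaning a nonspecific response in receptor-free cells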;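 also: untransfected parental HEK293 lacking MrgX1 used as counterscreen for MrgX1 allosteric activators; fluorescence change taken during the second addition on a kinetic imager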
HEK293 Ca cntr2 = MrgX1 activator counter-screen hit in parental HEK293 cells. Fluo-4 calcium fluorescence (FDSS); stronger effect = higher value. fluorescence ratio F(max-min)/F0 at 10 µM. 4,000 compounds, 8.7% hits. AID 624115. shares compounds with MrgX1 antag;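 active = calcium fluorescence ratio at least three times the spread of buffer wells, meaning a non-specific response in parental cells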
* hit, by the source's call; i = inactive; . = not tested or not shown. Compounds with a hit are over-represented: about 3.5% of the library has one in this group of screens.

SMILES	MrgX1 agonist	MrgX1 allo act	MrgX1 antag	RGS4 pot	RGS4 inh	MrgX1 antag conf	HEK293 Ca flux	HEK293 Ca counter	HEK293 Ca cntr2
CCOc1ccccc1N(CC)C(=O)c1nn(C)c2c1CSc1ccccc1-2	i	i	i	i	i	.	.	.	.
COc1ccc(OC)c(S(=O)(=O)Nc2ccc(OCC(=O)O)cc2)c1	i	i	i	i	i	.	.	.	.
CCOC(=O)CNC(=O)CSc1ncnc2c1cnn2-c1ccccc1	i	i	-6.1*	i	i	i	i	i	i
OCCNc1nc(Nc2ccc(Br)cc2)nc2ccccc12	i	i	-6.9*	i	i	73%*	i	i	i
COC(=O)COc1cccc2c(=O)n(CC(=O)N3CCCc4ccccc43)ccc12	i	i	-8.9*	i	i	i	i	i	i
CN(CC(=O)Nc1c(Cl)cccc1Cl)C(=O)c1ccc2nc[nH]c2c1	i	i	-7.1*	i	i	73%*	i	i	i
CSc1ccccc1NC(=O)CCn1c(=O)sc2ccccc21	i	i	-6.3*	i	i	i	i	i	i
Cc1cccc(NS(=O)(=O)c2ccc(C(=O)NCC(c3ccccc3)N(C)C)cc2)c1C (centres undefined)	i	i	-5.2*	i	i	85%*	i	i	i
O=C(NCc1ccc2c(c1)OCO2)c1nc(Cn2cc([N+](=O)[O-])cn2)no1	i	i	i	i	i	.	.	.	.
O=C1/C(=C/c2cccs2)SC(=S)N1NS(=O)(=O)c1ccccc1	i	i	i	i	i	.	.	.	.
Cc1ccc2nc(Cl)c(CNCc3ccccc3)cc2c1	i	i	i	i	i	.	.	.	.
COc1cc(-c2nc3ccccn3c2NCc2ccccc2)ccc1SC1CCCCC1	i	i	i	i	i	.	.	.	.
O=C(COc1ccccc1)Nc1sc2c(c1C(=O)NCc1cccnc1)CCCC2	i	i	i	i	i	.	.	.	.
COc1cccc(-c2nn(-c3ccccc3)cc2C(=O)O)c1	i	i	i	i	i	.	.	.	.
CC(=O)N/C(=C\c1ccccc1)C(=O)Nc1ccccc1C	i	i	i	i	i	.	.	.	.
Cc1ccc(NS(=O)(=O)c2ccc(C(=O)NCc3ccncc3)cc2)cc1	i	i	-4.6*	i	i	79%*	i	i	i
CN(C)CCOc1ccc2ccccc2c1	i	i	i	i	i	.	.	.	.
Cn1c(SCC(=O)Nc2ccc3c(c2)OCCO3)nnc1-c1ccco1	i	i	-4.9*	i	i	i	i	i	i
O=C(COc1cccc2ccccc12)Nc1cc(Cl)ccc1C(=O)O	i	i	-7.6*	i	i	62%*	i	i	i
Cc1ccc(C(C[N+](=O)[O-])c2c(N)n(C)c(=O)n(C)c2=O)cc1 (centres undefined)	i	i	i	i	i	.	.	.	.
O=C(Nc1ccc(Cl)cc1)OCc1cc(-c2ccccc2Cl)on1	i	i	i	i	i	.	.	.	.
CC(C)c1ccc(-c2nc(N3CCCC3)nc3n[nH]c(N)c23)cc1	i	i	-5.4*	i	i	i	i	i	i
CN(C)CCN1CC(O)=C(c2nc3ccccc3s2)C1=N	i	i	-5.7*	i	i	i	i	i	i

Screening results as filed in PubChem.
